Assay results from ChEMBL document CHEMBL1140208, “Selectivity and mechanism of action of a growth factor receptor-bound protein 2 SRC homology 2 domain binding antagonist” (J Med Chem, 2008).
pIC50: −log10 of the molar value. One block for each compound: values may come before it. The source made the active and inactive calls. No cut-off for these calls is given here.

Tests used:
[1] = biological target: Growth factor receptor-bound protein 2 (Homo sapiens) (UniProt P62993); experiment: Binding affinity to human recombinant HGF-stimulated Grb2-SH3 in human SK-LMS1 cells assessed as presence of associated protein Nck1 at 3 uM by immunoblot analysis; type: cell-based
[2] = biological target: Growth factor receptor-bound protein 2 (Homo sapiens) (UniProt P62993); experiment: Binding affinity to human recombinant HGF-stimulated Grb2-SH3 in human SK-LMS1 cells assessed as presence of associated protein Sos1 at 3 uM by immunoblot analysis; type: cell-based
[3] = biological target: Growth factor receptor-bound protein 2 (Homo sapiens) (UniProt P62993); experiment: Binding affinity to human recombinant HGF-stimulated Grb2-SH3 in human SK-LMS1 cells assessed as presence of associated protein Nck2 at 3 uM by immunoblot analysis; type: cell-based
[4] = biological target: Growth factor receptor-bound protein 2 (Homo sapiens) (UniProt P62993); experiment: Binding affinity to human recombinant HGF-stimulated Grb2-SH3 in human SK-LMS1 cells assessed as presence of associated protein Gab1 at 3 uM by immunoblot analysis; type: cell-based
[5] = (§1) Antimotility activity in human PC3M cells assessed as inhibition of HGF-stimulated cell migration after 24 hrs by Boyden chamber assay; type: functional, cell-based; conditions: PC-3M
Outline: (§2)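 PC3M cells pretreated with compound 24 h, seeded 200,000 per modified Boyden chamber; migration stimulated with recombinant human HGF 50 ng/ml. Migrated cells counted by light microscopy in four fields (1 × 1.4 mm) per well, triplicate wells per condition; expressed as percent maximum, mean ± standard deviation; dose-response analysis.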

[6] = biological target: Growth factor receptor-bound protein 2 (Homo sapiens) (UniProt P62993); experiment: Binding affinity to human recombinant HGF-stimulated Grb2-SH2 in human SK-LMS1 cells at 3 uM by immunoblot analysis; type: cell-based
Outline: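 SK-LMS-1 cells serum-deprived 16 h, stimulated with recombinant human HGF 25 ng/ml for 20 min, lysed in cold non-ionic detergent buffer. Biotinylated ligand (3 μM) added to lysate, 1 h on ice; streptavidin beads added, 1 h at 4°C. Beads washed five times with lysis buffer at 150–500 mM NaCl; bound Grb2 detected by SDS-PAGE and anti-Grb2 immunoblot.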

[7] = Selectivity ratio for streptavidin-coupled biotin-labeled Shc-SH2 to streptavidin-coupled biotin-labeled Grb2-SH2
Outline: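 Ratio of Shc-SH2 to Grb2-SH2 steady-state affinities, both measured by SPR on Neutravidin-captured biotinylated SH2 domains (Biacore T100, 25°C, PBS pH 7.4, inhibitors 1.25–1500 nM, 1:1 fit).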

PC-3M [8] = experiment: as §1; type: functional, cell-based; outline: as §2
[9] = biological target: Serine/threonine-protein kinase PAK 1 (Homo sapiens) (UniProt Q13153); experiment: Decrease in HGF-stimulated PAK1 nuclear translocation in human PC3M cells at 1 uM after 16 hrs by immunoblot analysis; type: cell-based
Outline: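 PC3M cells treated with compound for 16 h; nuclear extracts prepared with high-salt buffer. PAK1 detected by SDS-PAGE and anti-PAK1 immunoblot, with anti-CREB immunoblot alongside.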

PC-3M [10] = experiment: Inhibition of HGF-induced human PC3M cell migration assessed as reduction in actin bundle reorganization and membrane extension at 1 uM after 6 hrs by DAPI staining; type: functional, cell-based
Outline: (§3)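 Cells in chamber slides serum-deprived ± 1 μM compound for 24 h, monolayer scratched with pipet tip, then incubated ± HGF 50 ng/ml (6 h) before fixation and permeabilization. Blocked with 5% BSA, stained overnight at 4°C with Alexa488-phalloidin for F-actin, nuclei counterstained with DAPI; lamellipodia at wound edge imaged by epifluorescence videomicroscopy.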

[11] = biological target: Serine/threonine-protein kinase PAK 1 (Homo sapiens) (UniProt Q13153); experiment: Inhibition of HGF-stimulated PAK1 activation in human PC3M cells at 1 uM after 16 hrs by immunoblot analysis; type: cell-based
Outline: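 PC3M cells serum-deprived and treated 16 h with 1 μM compound or left untreated, then stimulated briefly with HGF (50 ng/mL) for various times. Lysates probed by immunoblot with anti-phospho-PAK1; anti-PAK1 served as loading control.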

MDCK = experiment: Inhibition of HGF-induced MDCK cell migration assessed as reduction in actin bundle reorganization and membrane extension at 1 uM after 6 hrs by DAPI staining; type: functional, cell-based; conditions: Canis lupus familiaris; outline: as §3

Serine/threonine-protein kinase PAK 1 (Homo sapiens), sequence (Q13153 whole entry): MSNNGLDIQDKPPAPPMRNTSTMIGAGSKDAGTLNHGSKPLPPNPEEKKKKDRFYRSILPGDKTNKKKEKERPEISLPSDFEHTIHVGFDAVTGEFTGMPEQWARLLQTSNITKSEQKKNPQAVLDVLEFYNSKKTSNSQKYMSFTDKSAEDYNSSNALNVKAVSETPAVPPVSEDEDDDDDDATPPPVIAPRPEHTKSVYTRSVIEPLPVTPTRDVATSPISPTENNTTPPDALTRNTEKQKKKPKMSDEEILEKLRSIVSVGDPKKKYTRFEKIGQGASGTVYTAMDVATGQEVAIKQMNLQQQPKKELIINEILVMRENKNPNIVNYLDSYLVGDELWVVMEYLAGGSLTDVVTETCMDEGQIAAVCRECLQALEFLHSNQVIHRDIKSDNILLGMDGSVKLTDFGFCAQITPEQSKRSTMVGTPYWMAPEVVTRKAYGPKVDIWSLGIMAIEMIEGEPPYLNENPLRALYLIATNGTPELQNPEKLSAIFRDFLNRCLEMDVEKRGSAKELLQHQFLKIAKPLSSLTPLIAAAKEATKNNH

Activity [1]: Active | Activity [2]: Active | Activity [3]: Active | Activity [4]: Active | pIC50 [5]: 7.85 | Activity [6]: Active
SMILES: NC(=O)C[C@H](NC(=O)C1(NC(=O)[C@H](Cc2ccc(C(C(=O)O)C(=O)O)cc2)NC(=O)C(=O)O)CCCCC1)C(=O)NCCCc1cccc2c(OC(=O)CCCCCNC(=O)CCCC[C@@H]3SC[C@@H]4NC(=O)N[C@@H]43)cccc12

Ratio [7]: 101
SMILES: NC(=O)C[C@H](NC(=O)C1(NC(=O)[C@H](Cc2ccc(C(C(=O)O)C(=O)O)cc2)NC(=O)C(=O)O)CCCCC1)C(=O)NCCCc1cccc2c(O)cccc12

Activity [6]: inactive
SMILES: NC(=O)C[C@H](NC(=O)C1(NC(=O)[C@H](Cc2ccc(O)cc2)NC(=O)C(=O)O)CCCCC1)C(=O)NCCCc1cccc2c(OC(=O)CCCCCNC(=O)CCCC[C@@H]3SC[C@@H]4NC(=O)N[C@@H]43)cccc12
Activity (PC-3M [8]): inactive

SMILES: NC(=O)C[C@H](NC(=O)C1(NC(=O)[C@H](Cc2ccc(C(C(=O)O)C(=O)O)cc2)NC(=O)C(=O)O)CCCCC1)C(=O)NCCCc1cccc2ccccc12
Activity [9]: Active | Activity (PC-3M [10]): Active | Ratio [7]: 65 | Activity [11]: Active | Activity (MDCK): Active
